Activity calls are given as the source filed them. The calls are words filed in the database; no cut-off is given here.

Test [1] concerns Lactuca sativa. The test is described as follows: Inhibition of seed germination in Lactuca sativa (lettuce) at 10^-4 to 10^-9 M after 5 days relative to control. It is filed as functional. Put shortly:
(§1)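 Lettuce seeds, 25 per 50 mm Petri dish on one Whatman No. 1 filter paper, with 2.5 mL test solution in 10 mM MES pH 6 (10^-4 M, diluted to 10^-9 M). Dishes were Parafilm-sealed and kept at 25 °C in the dark. Germination was scored daily for 5 days, then root/shoot lengths were measured on plants frozen at -20 °C. Four replicates, expressed as % difference from parallel control, with Student's t-test.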

Test [2] deals with Lactuca sativa. Put plainly: Inhibition of shoot elongation in Lactuca sativa (lettuce) at 10^-4 to 10^-9 M after 5 days relative to control. It is filed as functional, organism-based. Put shortly:
as §1

Test [3] concerns Lactuca sativa. The test is described as follows: Stimulation of shoot elongation in Lactuca sativa (lettuce) at 10^-4 to 10^-9 M after 5 days relative to control. It counts as functional, organism-based. In outline:
as §1

Test [4] deals with Allium cepa. Put plainly: Stimulation of root elongation in Allium cepa (onion) at 10^-4 to 10^-9 M after 7 days relative to control. It is filed as functional, organism-based. Put shortly: (§2)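 Seeds (cress 3 days, tomato 5 days, onion 7 days), 25 per 90 mm Petri dish on one Whatman No. 1 filter paper, with 5 mL test solution in 10 mM MES pH 6 (10^-4 M, diluted to 10^-9 M). Dishes were sealed and kept at 25 °C in the dark. Germination was scored daily, then root/shoot lengths were taken after freezing at -20 °C. Four replicates, expressed as % difference from control, with t-test.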

For test [5], the system named is Lactuca sativa. The test is described as follows: Inhibition of seed germination in Lactuca sativa (lettuce) at 10^-9 M after 5 days relative to control. It counts as functional. The settings on record: 120 h. In outline: as §1
In test [6] the test system is Lepidium sativum. The test is described as follows: Effect on root elongation in Lepidium sativum at 10^-4 to 10^-9 M after 3 days relative to control. It counts as functional, organism-based. Put shortly: as §2
In test [7] the test system is Allium cepa. The test is described as follows: Inhibition of shoot elongation in Allium cepa (onion) at 10^-4 to 10^-9 M after 7 days relative to control. It counts as functional, organism-based. Put shortly:
as §2

Test [8] concerns Solanum lycopersicum. Put plainly: Effect on root elongation in Solanum lycopersicum (tomato) at 10^-4 to 10^-9 M after 5 days relative to control. It is filed as functional, organism-based. In outline: as §2
Test [9] has as its system Allium cepa. Put plainly: Effect on seed germination in Allium cepa (onion) at 10^-4 to 10^-9 M after 7 days relative to control. It is filed as functional, organism-based. Put shortly:
as §2

In test [10] the test system is Solanum lycopersicum. Put plainly: Stimulation of shoot elongation in Solanum lycopersicum (tomato) at 10^-4 to 10^-9 M after 5 days relative to control. It is filed as functional, organism-based. In outline: as §2
Test [11] has as its system Lepidium sativum. Put plainly: Effect on seed germination in Lepidium sativum at 10^-4 to 10^-9 M after 3 days relative to control. It is filed as functional, organism-based. Put shortly: as §2
Test [12] deals with Lepidium sativum. Put plainly: Inhibition of shoot elongation in Lepidium sativum at 10^-4 to 10^-9 M after 3 days relative to control. It is filed as functional. Put shortly:
as §2

For test [13], the system named is Solanum lycopersicum. Put plainly: Effect on seed germination in Solanum lycopersicum (tomato) at 10^-4 to 10^-9 M after 5 days relative to control. It counts as functional, organism-based. In outline: as §2
Test [14] deals with Lactuca sativa. The test is described as follows: Effect on root elongation in Lactuca sativa (lettuce) at 10^-4 to 10^-9 M after 5 days relative to control. It counts as functional, organism-based. Put shortly:
as §1

Test [15] has as its system Solanum lycopersicum. The test is described as follows: Inhibition of shoot elongation in Solanum lycopersicum (tomato) at 10^-4 to 10^-9 M after 5 days relative to control. It counts as functional, organism-based. In outline:
as §2

Test [16] has as its system Allium cepa. Put plainly: Stimulation of shoot elongation in Allium cepa (onion) at 10^-4 to 10^-9 M after 7 days relative to control. It counts as functional, organism-based. In outline: as §2

In the case of `COc1cc([C@@H]2c3cc(O)c(OC)cc3C[C@H](CO)[C@H]2CO)ccc1O` [(-)-ISOLARICIRESINOL], the inhibition result in [1], in test [2], in [7] and in test [15] was “Active” in each case. In addition, the result in [3], in test [10] and in test [16] was Active. The outcome in test [4], in test [6], in test [8], in test [9], in [11] and in test [13] was inactive. Further, in [14], the result was inactive. Also, the inhibition at 0.001 µM in test [5] came to 50%. Besides, the “inhibition (INH)” value in test [12] amounted to 30%.

On to `COc1cc(C[C@@H](CO)[C@H](CO)Cc2ccc(O)c(OC)c2)ccc1O` [(+)-SECOISOLARICIRESINOL], for which the inhibition result in test [1], in test [2], in test [7] and in test [15] was “Active” each time. The result in [3], in test [4], in test [10] and in test [16] was Active. This compound also came in with an inhibition at 0.001 µM in test [5] of 50%. Also, the result in test [8], in test [9], in [13] and in [14] was inactive.

Take `COc1cc([C@@H]2Oc3c(OC)cc(/C=C/CO)cc3[C@H]2CO)ccc1O` [DEHYDROCONIFERYL ALCOHOL]: the “inhibition (INH)” value in [1] is given as 70%; in [12], 30%. Moreover, the inhibition entry in test [2], in [7] and in test [15] was “Active” throughout. In addition, the result in [3], in test [4], in [10] and in test [16] was Active. Besides, the result in test [6], in [8], in test [9], in test [11], in test [13] and in test [14] was inactive.

Consider `COc1cc(C[C@H]2CO[C@H](c3ccc(O)c(OC)c3)[C@H]2CO)ccc1O` (racemic) [LARICIRESINOL], for which the inhibition result in test [1], in [2], in test [7] and in test [15] was “Active” each time. The result in [3], in test [4], in test [10] and in test [16] was Active. The same compound yielded an inhibition at 0.001 µM in test [5] of 75%. Moreover, the outcome in test [6], in test [8], in test [9], in test [11], in [13] and in [14] was inactive. For the same compound, the “inhibition (INH)” value in [12] turned out to be 30%.

For `COc1cc([C@H](O)[C@@H](CO)Oc2ccc(/C=C/CO)cc2OC)ccc1O` (racemic), the inhibition result in test [1], in [2], in test [7] and in [15] was “Active” each time. For the same compound, the outcome in test [3], in test [4], in test [10] and in test [16] was Active. Besides, the outcome in test [8], in [9], in test [13] and in [14] was inactive.

Consider `COc1cc(C[C@H]2CO[C@H](c3ccc(O[C@@H](CO)[C@@H](O)c4ccc(O)c(OC)c4)c(OC)c3)[C@H]2CO)ccc1O`, for which the inhibition entry in [1], in test [2], in test [7] and in test [15] was “Active” each time. Further, the result in test [3], in test [4], in [10] and in test [16] was Active. The outcome in test [8], in [9], in [13] and in test [14] was inactive.

The inhibition is the change of the read-out against control, counted positive when it falls.

The record behind these values is ChEMBL document CHEMBL3044706, “Lignans and neolignans from Brassica fruticulosa: effects on seed germination and plant growth” (2003).
